Target: Transient receptor potential cation channel subfamily V member 1 (Rattus norvegicus, UniProt O35433)
Test: Antagonist activity at TRPV1 in Sprague-Dawley rat DRG neuron assessed as reduction of capsaicin-stimulated 45Ca2+ uptake
Assay type: functional
Summary of the method: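 Neonatal Sprague-Dawley rat DRG neurons (all spinal levels) dissociated with collagenase/trypsin and cultured 3 days with C6 glioma-conditioned medium. Washed in HEPES (10 mM, pH 7.4) Ca/Mg-free HBSS. Exposed to 45Ca2+ plus 0.5 µM capsaicin with compound for 10 min at room temperature. Cells washed, SDS-lysed, scintillation counted.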

Chain of Transient receptor potential cation channel subfamily V member 1 (O35433 whole entry): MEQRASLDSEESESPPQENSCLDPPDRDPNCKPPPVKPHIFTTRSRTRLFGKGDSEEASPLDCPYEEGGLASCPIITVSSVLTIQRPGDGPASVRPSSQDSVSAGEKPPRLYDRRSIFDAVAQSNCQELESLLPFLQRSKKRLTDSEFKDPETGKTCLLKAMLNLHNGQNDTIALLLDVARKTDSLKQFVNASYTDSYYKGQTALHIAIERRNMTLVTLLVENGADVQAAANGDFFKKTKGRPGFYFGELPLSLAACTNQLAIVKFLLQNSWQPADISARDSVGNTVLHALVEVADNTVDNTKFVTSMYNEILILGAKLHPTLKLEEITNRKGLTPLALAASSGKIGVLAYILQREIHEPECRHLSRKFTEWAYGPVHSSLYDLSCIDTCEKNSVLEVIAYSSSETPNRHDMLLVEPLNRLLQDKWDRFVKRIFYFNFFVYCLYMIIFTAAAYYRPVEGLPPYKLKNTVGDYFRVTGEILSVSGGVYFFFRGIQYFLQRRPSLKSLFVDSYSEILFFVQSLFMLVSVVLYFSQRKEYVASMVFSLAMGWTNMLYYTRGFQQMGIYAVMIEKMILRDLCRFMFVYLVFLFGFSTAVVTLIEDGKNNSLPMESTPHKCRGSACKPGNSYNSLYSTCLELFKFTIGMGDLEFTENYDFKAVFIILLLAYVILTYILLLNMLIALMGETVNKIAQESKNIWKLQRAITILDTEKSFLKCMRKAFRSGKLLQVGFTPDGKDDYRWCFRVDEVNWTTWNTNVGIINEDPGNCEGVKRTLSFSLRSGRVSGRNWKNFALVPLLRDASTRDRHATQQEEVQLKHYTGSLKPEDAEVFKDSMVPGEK

SMILES	IC50
CC1(C)Cc2cc(/C=C/C(=O)NCc3ccc(NS(C)(=O)=O)c(F)c3)ccc2O1	4300 nM
CC1(C)CCc2cc(/C=C/C(=O)NCc3ccc(NS(C)(=O)=O)c(F)c3)ccc2O1	1400 nM
CC1(c2ccc(/C=C/C(=O)NCc3ccc(NS(C)(=O)=O)c(F)c3)cc2)CC1	390 nM
CC(C)(C)c1cc2c(c(CCC(=O)NCc3ccc(NS(C)(=O)=O)c(F)c3)c1)OCCC2	280 nM
CS(=O)(=O)Nc1ccc(CNC(=O)CCc2cc(C(F)(F)F)cc(C(F)(F)F)c2)cc1F	2500 nM
CC1(C)CCC(C)(C)c2cc(CCC(=O)NCc3ccc(NS(C)(=O)=O)c(F)c3)ccc21	180 nM
CC1(C)CCC(C)(C)c2cc(CCC(=O)NCc3cc(F)c(NS(C)(=O)=O)c(C#N)c3)ccc21	57 nM
CC(C)(C)c1cc(/C=C/C(=O)NCc2ccc(NS(C)(=O)=O)c(F)c2)c2c(c1)CCCO2	920 nM
CC1(C)CCC(C)(C)c2cc(/C=C/C(=O)NCc3ccc(NS(C)(=O)=O)c(F)c3)ccc21	340 nM
CC(C)(C)c1cc2c(c(CCC(=O)NCc3ccc(NS(C)(=O)=O)c(F)c3)c1)OCC2	5000 nM
CC(C)(C)c1cc(/C=C/C(=O)NCc2ccc(NS(C)(=O)=O)c(F)c2)c2c(c1)CCO2	1500 nM
CS(=O)(=O)Nc1ccc(CNC(=O)/C=C/c2ccc(I)cc2)cc1F	> 10000 nM
CC1(c2ccc(CCC(=O)NCc3cc(F)c(NS(C)(=O)=O)c(C#N)c3)cc2)CC1	210 nM

Further lines, results first:

IC50	SMILES
> 10000 nM	CC1(C)Cc2cc(CCC(=O)NCc3ccc(NS(C)(=O)=O)c(F)c3)ccc2O1
360 nM	CS(=O)(=O)Nc1ccc(CNC(=O)CCc2ccc(CC3CC3)cc2)cc1F
> 10000 nM	CC(C)Oc1ccc(CCC(=O)NCc2ccc(NS(C)(=O)=O)c(F)c2)cc1
85 nM	CC(C)(C)c1ccc(CCC(=O)NCc2cc(F)c(NS(C)(=O)=O)c(C#N)c2)cc1
170 nM	CC(C)(C)c1ccc(CCC(=O)NCc2ccc(NS(C)(=O)=O)c(F)c2)cc1
2800 nM	CC(C)(C)c1ccc(CNC(=O)CCc2ccc(NS(C)(=O)=O)c(F)c2)cc1
4600 nM	CS(=O)(=O)Nc1ccc(CNC(=O)CCc2ccc(C(F)(F)F)cc2)cc1F
7200 nM	CC1(C)CCc2cc(CCC(=O)NCc3ccc(NS(C)(=O)=O)c(F)c3)ccc2O1
640 nM	CC(C)Cc1ccc(CCC(=O)NCc2ccc(NS(C)(=O)=O)c(F)c2)cc1
> 10000 nM	CC(C)(C)Oc1ccc(CCC(=O)NCc2ccc(NS(C)(=O)=O)c(F)c2)cc1
> 10000 nM	CS(=O)(=O)Nc1ccc(CNC(=O)CCc2ccccc2)cc1F
710 nM	CC(C)(C)c1ccc(CNC(=O)NCc2ccc(NS(C)(=O)=O)c(F)c2)cc1
> 10000 nM	CS(=O)(=O)Nc1ccc(CNC(=O)CCc2ccc(Br)cc2)cc1F
200 nM	CC(C)(C)c1cc(CCC(=O)NCc2ccc(NS(C)(=O)=O)c(F)c2)cc(C(C)(C)C)c1
